Series [1] relates to 11 bacterial strains (S. aureus, P. aeruginosa, A. baumannii, K. pneumoniae, E. coli). The series can be described thus: Antimicrobial activity screening, summary over groups of strains. In kind it is cell-based. Particulars: 50 µg/ml screen.
Series [2] relates to A. baumannii ATCC 19606. The series can be described thus: Antimicrobial activity screening. Format: cell-based, Acinetobacter baumannii. Particulars: 50 µg/ml screen.
In series [3] the test system is Galleria mellonella larvae. Kind of series: In vivo toxicity in Galleria mellonella larvae. The settings on record: G. mellonella larvae, N=10 per group. The gist of the method:
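Sixth-instar Galleria mellonella larvae (200–300 mg) were held in sawdust at 4 °C until use. Groups of ten were injected with 10 μl of test compound, colistin or 0.9 % NaCl saline control into the second rear proleg, then kept at 30 °C.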

Peptide text beside a SMILES is read from it. Some results are limits rather than exact numbers.

`CC[C@H](C)[C@H](NC(=O)[C@H](CCCCN)NC(=O)[C@H](CCCCN)NC(=O)[C@@H](Cc1ccccc1)NC(=O)[C@H](CC(C)C)NC(=O)[C@H](CCCCN)NC(=O)[C@@H](N)CCCCN)C(=O)N[C@@H](CC(C)C)C(=O)N[C@@H](CCCCN)C(=O)N[C@@H](Cc1ccc(O)cc1)C(=O)N[C@@H](CC(C)C)C(N)=O` [BP143]: the “growth inhibition for all Gram-negative strains tested” value in series [1] is on record as not below 83%.

For the molecule `CC[C@H](C)[C@H](NC(=O)[C@H](CCCCN)NC(=O)[C@H](CCCCN)NC(=O)[C@H](Cc1c[nH]cn1)NC(=O)[C@H](CC(C)C)NC(=O)[C@H](CCCCN)NC(=O)[C@H](Cc1ccccc1)NS(=O)(=O)c1ccc(C)cc1)C(=O)N[C@@H](CC(C)C)C(=O)N[C@@H](CCCCN)C(=O)N[C@H](C(=O)N[C@@H](CC(C)C)C(N)=O)C(C)C` [BP275] (HELM PEPTIDE1{[Cc1ccc(S(=O)(=O)[*:2])cc1].F.K.L.H.K.K.I.L.K.V.L.[am]}$$$$V2.0), the “growth inhibition against A. baumannii ATCC 19,606” value in series [2] was not below 93%.

Consider `CC[C@H](C)[C@H](NC(=O)[C@@H](CCCCN)NC(=O)[C@H](CCCCN)NC(=O)[C@H](Cc1ccccc1)NC(=O)[C@H](CC(C)C)NC(=O)[C@H](CCCCN)NC(=O)[C@@H](N)CCCCN)C(=O)N[C@@H](CC(C)C)C(=O)N[C@@H](CCCCN)C(=O)N[C@@H](Cc1ccc(O)cc1)C(=O)N[C@@H](CC(C)C)C(N)=O` [BP146], for which the “growth reduction in all strains except P. aeruginosa ST175–1” value in series [1] is recorded as “at least 89%”.

On to `CC[C@H](C)[C@H](NC(=O)[C@H](CCCCN)NC(=O)[C@H](CCCCN)NC(=O)[C@H](Cc1ccccc1)NC(=O)[C@H](CC(C)C)NC(=O)[C@H](CCCCN)NC(=O)[C@H](CCCCN)NS(=O)(=O)c1ccc(C)cc1)C(=O)N[C@@H](CC(C)C)C(=O)N[C@@H](CCCCN)C(=O)N[C@@H](CCCCN)C(=O)N[C@@H](CC(C)C)C(N)=O` [BP125], for which the “growth inhibition in all strains except both K. pneumoniae and E. coli ATCC 25,922” value in series [1] was not below 83%.

Consider `CCCC(=O)NCCCC[C@H](NC(=O)[C@@H](NC(=O)[C@H](CCCCN)NC(=O)[C@H](CCCCN)NC(=O)[C@@H](Cc1ccccc1)NC(=O)[C@H](CC(C)C)NC(=O)[C@H](CCCCN)NC(=O)[C@H](CCCCN)NC(C)=O)[C@@H](C)CC)C(=O)N[C@@H](CCCCN)C(=O)N[C@@H](Cc1ccc(O)cc1)C(=O)N[C@@H](CC(C)C)C(N)=O` [BP474], for which the “growth inhibition against A. baumannii ATCC 19,606” value in series [2] was not below 93%.

As for Colistin, in series [3] (50 µg/larvae (10 μl of 5 mg/ml), 30 °C), the “mortality after 24h” value is reported as 50%. This molecule showed an LD50 in series [3] (10 μl injected, viability at 48h) of 5 mg/mL.

These data come from PMC11904594 (Current Research in Microbial Sciences, 2025).
